{"source": "ChEMBL document CHEMBL3758100", "about": "“4H-Chromene-based anticancer agents towards multi-drug resistant HL60/MX2 human leukemia: SAR at the 4th and 6th positions” (Bioorg Med Chem, 2016)", "key": {"HL-60": {"system": "HL-60", "test": "Selectivity ratio of IC50 for human HL60/MX2 cells to IC50 for human HL60 cells", "assay_type": "functional", "method_in_brief": "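Ratio of IC50 in HL60/MX2 over HL60, both from the 48 h CellTiter-Blue growth-inhibition assay. IC50s are means of at least three biological repeats. Two-tailed Student t test between the two cell lines.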"}, "[1]": {"test": "Cytotoxicity against human HL60 cells assessed as cell growth inhibition after 48 hrs by cell titer blue cell viability assay", "assay_type": "functional, cell-based", "details": "HL-60, 48 h", "method_in_brief": "(§1)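 HL60 or HL60/MX2 cells kept in RPMI 1640 with 10% FBS and 1% penicillin–streptomycin at 37 °C, 5% CO2. Seeded at 1 × 10^4 cells/well and exposed to serial dilutions (1% DMSO final; 1% DMSO medium as control) in triplicate for 48 h. Viability read by CellTiter-Blue. IC50 fitted with a dose–response model; at least three biological repeats on different days; mean ± SD.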"}, "[2]": {"test": "Cytotoxicity against human HL60/MX2 cells assessed as cell growth inhibition after 48 hrs by cell titer blue cell viability assay", "assay_type": "functional, cell-based", "details": "HL60/MX2, 48 h", "method_in_brief": "as §1"}}, "data": [{"smiles": "C#CCOC(=O)CC1C(C(=O)OCC#C)=C(N)Oc2ccc(-c3cc(OC)cc(OC)c3)cc21", "note": "(configuration not stated)", "values": [{"measurement": "Ratio IC50", "setting": "HL-60", "value": 0.74}, {"measurement": "IC50", "setting": "[1]", "value": 1.16, "unit": "µM"}, {"measurement": "IC50", "setting": "[2]", "value": 0.86, "unit": "µM"}]}, {"smiles": "C#CCOC(=O)CC1C(C(=O)OCC#C)=C(N)Oc2ccc(-c3cccc(N)c3)cc21", "note": "(configuration not stated)", "values": [{"measurement": "IC50", "setting": "[1]", "value": 1.73, "unit": "µM"}, {"measurement": "IC50", "setting": "[2]", "value": 0.54, "unit": "µM"}]}, {"smiles": "C#CCOC(=O)C1=C(N)Oc2ccc(-c3cc(OC)cc(OC)c3)cc2C1CC(=O)CCC", "note": "(configuration not stated)", "values": [{"measurement": "Ratio IC50", "setting": "HL-60", "value": 0.78}, {"measurement": "IC50", "setting": "[1]", "value": 6.9, "unit": "µM"}, {"measurement": "IC50", "setting": "[2]", "value": 5.4, "unit": "µM"}]}, {"smiles": "C#CCOC(=O)C1=C(N)Oc2ccc(-c3cc(OC)cc(OC)c3)cc2C1CC(O)CCC", "note": "(configuration not stated)", "values": [{"measurement": "Ratio IC50", "setting": "HL-60", "value": 0.77}, {"measurement": "IC50", "setting": "[1]", "value": 46.6, "unit": "µM"}, {"measurement": "IC50", "setting": "[2]", "value": 35.8, "unit": "µM"}]}, {"smiles": "CCCC(=O)CC1C(C(=O)OCC)=C(N)Oc2ccc(-c3cc(OC)cc(OC)c3)cc21", "note": "(configuration not stated)", "values": [{"measurement": "Ratio IC50", "setting": "HL-60", "value": 0.43}, {"measurement": "IC50", "setting": "[1]", "value": 27.3, "unit": "µM"}, {"measurement": "IC50", "setting": "[2]", "value": 11.7, "unit": "µM"}]}, {"smiles": "C#CCOC(=O)C1=C(N)Oc2ccc(-c3cc(OC)cc(OC)c3)cc2C1CC(=O)c1ccccc1", "note": "(configuration not stated)", "values": [{"measurement": "Ratio IC50", "setting": "HL-60", "value": 0.81}, {"measurement": "IC50", "setting": "[1]", "value": 7.3, "unit": "µM"}, {"measurement": "IC50", "setting": "[2]", "value": 5.9, "unit": "µM"}]}, {"smiles": "CCOC(=O)C1=C(N)Oc2ccc(-c3cc(OC)cc(OC)c3)cc2C1CC(=O)c1ccccc1", "note": "(configuration not stated)", "values": [{"measurement": "Ratio IC50", "setting": "HL-60", "value": 0.38}, {"measurement": "IC50", "setting": "[1]", "value": 109, "unit": "µM"}, {"measurement": "IC50", "setting": "[2]", "value": 41, "unit": "µM"}]}, {"smiles": "C#CCOC(=O)CC1C(C(=O)OCC#C)=C(N)Oc2cc3c(cc21)-c1cc(OC)cc(OC)c1CO3", "note": "(configuration not stated)", "values": [{"measurement": "Ratio IC50", "setting": "HL-60", "value": 0.18}, {"measurement": "IC50", "setting": "[1]", "value": 41.9, "unit": "µM"}, {"measurement": "IC50", "setting": "[2]", "value": 7.4, "unit": "µM"}]}, {"smiles": "C#CCOC(=O)CC1C(C(=O)OCC#C)=C(N)Oc2cc(C)c(-c3cccc(N)c3)c(C)c21", "note": "(configuration not stated)", "values": [{"measurement": "Ratio IC50", "setting": "HL-60", "value": 1.63}, {"measurement": "IC50", "setting": "[1]", "value": 50.5, "unit": "µM"}, {"measurement": "IC50", "setting": "[2]", "value": 82.2, "unit": "µM"}]}, {"smiles": "C#CCOC(=O)C1=C(N)Oc2ccc(-c3cc(OC)cc(OC)c3)cc2C1CC(O)c1ccccc1", "note": "(configuration not stated)", "values": [{"measurement": "Ratio IC50", "setting": "HL-60", "value": 0.54}, {"measurement": "IC50", "setting": "[1]", "value": 100, "unit": "µM"}, {"measurement": "IC50", "setting": "[2]", "value": 54, "unit": "µM"}]}, {"smiles": "CCOC(=O)CC1C(C(=O)OCC)=C(N)Oc2ccc(-c3cc(OC)cc(OC)c3)cc21", "note": "(configuration not stated)", "values": [{"measurement": "Ratio IC50", "setting": "HL-60", "value": 0.32}, {"measurement": "IC50", "setting": "[1]", "value": 5.4, "unit": "µM"}, {"measurement": "IC50", "setting": "[2]", "value": 1.7, "unit": "µM"}]}]}
